# Assay results published in ChEMBL document CHEMBL1133529, “Solid-phase synthesis and biological evaluation of a combinatorial library of philanthotoxin analogues” (J Med Chem, 2000).
# How the values were obtained:
# [1] = target: T1, Acetylcholine receptor; alpha1/beta1/delta/gamma (Homo sapiens, UniProt P02708+P07510+P11230+Q07001); experiment: Antagonist activity at human muscle-type nAChR (embryonic muscle) expressed in TE671 cells; (end value).; type: functional, cell-based, TE-671
# In short: (§1)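 Whole-cell patch clamp of TE671 cells (embryonic muscle-type nAChR) at 17-23 °C. Pipette: 140 mM CsCl, 1 mM CaCl2, 11 mM EDTA, 5 mM HEPES pH 7.2. Compound co-applied with 10 µM acetylcholine as 1-s pulses ≥30 s apart; IC50 from peak and end currents.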
# [2] = target: T1, Acetylcholine receptor; alpha1/beta1/delta/gamma; experiment: Antagonist activity at human muscle-type nAChR (embryonic muscle) expressed in TE671 cells; (peak value).; type: functional, cell-based, TE-671; in short: as §1
# [3] = Tested for antagonist activity on non-NMDAR (expressed in Xenopus Oocytes) from rat brain mRNA.; type: functional, cell-based
# In short: (§2)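 Xenopus laevis oocytes injected with rat brain RNA, kept at 18 °C ≥3 days, voltage-clamped at -80 mV. Bath saline: 120 mM NaCl, 2 mM KCl, 1.8 mM CaCl2, 10 mM HEPES pH 7.5. 100 µM kainic acid perfused 120 s, antagonist co-applied 40-80 s. IC50 from decrease of kainate-evoked current.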
# [4] = Tested for antagonist activity on non-NMDAR expressed in Xenopus Oocytes from rat brain mRNA.; type: functional, cell-based; in short: as §2
# T1 sequence (P02708 whole entry): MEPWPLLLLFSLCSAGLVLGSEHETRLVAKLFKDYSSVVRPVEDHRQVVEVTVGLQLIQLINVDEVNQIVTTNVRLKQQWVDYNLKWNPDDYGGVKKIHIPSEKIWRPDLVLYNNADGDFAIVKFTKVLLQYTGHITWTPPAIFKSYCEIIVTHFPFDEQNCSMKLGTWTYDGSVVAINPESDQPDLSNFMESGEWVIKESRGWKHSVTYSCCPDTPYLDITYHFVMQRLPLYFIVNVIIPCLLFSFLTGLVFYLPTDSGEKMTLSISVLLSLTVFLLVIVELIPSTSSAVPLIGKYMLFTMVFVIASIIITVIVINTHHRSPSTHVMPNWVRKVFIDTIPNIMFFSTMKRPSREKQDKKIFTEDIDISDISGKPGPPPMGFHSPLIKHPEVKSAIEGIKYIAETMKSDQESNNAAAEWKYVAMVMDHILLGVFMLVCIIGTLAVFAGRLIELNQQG
# T1 sequence (P07510 whole entry): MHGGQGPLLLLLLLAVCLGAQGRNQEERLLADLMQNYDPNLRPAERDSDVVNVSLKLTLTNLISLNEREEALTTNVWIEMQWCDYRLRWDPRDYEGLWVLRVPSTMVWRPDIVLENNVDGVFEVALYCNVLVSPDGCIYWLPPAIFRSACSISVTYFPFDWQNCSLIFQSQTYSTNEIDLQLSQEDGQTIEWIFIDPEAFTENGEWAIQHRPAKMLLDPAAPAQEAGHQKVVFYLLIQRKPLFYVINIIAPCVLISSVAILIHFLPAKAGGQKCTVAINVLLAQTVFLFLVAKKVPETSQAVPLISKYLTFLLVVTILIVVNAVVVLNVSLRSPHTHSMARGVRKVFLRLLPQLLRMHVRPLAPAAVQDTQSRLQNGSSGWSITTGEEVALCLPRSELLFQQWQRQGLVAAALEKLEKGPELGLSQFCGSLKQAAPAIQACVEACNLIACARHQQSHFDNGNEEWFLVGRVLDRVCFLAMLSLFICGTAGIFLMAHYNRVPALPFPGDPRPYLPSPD
# T1 sequence (P11230 whole entry): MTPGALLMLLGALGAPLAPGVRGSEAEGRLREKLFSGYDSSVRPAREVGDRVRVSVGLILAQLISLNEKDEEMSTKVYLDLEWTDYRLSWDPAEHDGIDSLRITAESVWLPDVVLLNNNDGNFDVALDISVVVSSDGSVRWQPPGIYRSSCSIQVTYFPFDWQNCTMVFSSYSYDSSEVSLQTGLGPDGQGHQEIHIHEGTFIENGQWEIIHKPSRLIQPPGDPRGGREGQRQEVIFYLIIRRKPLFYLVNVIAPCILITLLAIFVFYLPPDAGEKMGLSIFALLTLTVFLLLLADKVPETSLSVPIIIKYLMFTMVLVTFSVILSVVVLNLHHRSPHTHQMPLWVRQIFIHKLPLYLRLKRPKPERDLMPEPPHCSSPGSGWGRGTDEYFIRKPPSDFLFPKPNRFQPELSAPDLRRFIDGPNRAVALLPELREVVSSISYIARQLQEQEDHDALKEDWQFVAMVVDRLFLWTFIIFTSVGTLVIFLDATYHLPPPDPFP
# T1 sequence (Q07001 whole entry): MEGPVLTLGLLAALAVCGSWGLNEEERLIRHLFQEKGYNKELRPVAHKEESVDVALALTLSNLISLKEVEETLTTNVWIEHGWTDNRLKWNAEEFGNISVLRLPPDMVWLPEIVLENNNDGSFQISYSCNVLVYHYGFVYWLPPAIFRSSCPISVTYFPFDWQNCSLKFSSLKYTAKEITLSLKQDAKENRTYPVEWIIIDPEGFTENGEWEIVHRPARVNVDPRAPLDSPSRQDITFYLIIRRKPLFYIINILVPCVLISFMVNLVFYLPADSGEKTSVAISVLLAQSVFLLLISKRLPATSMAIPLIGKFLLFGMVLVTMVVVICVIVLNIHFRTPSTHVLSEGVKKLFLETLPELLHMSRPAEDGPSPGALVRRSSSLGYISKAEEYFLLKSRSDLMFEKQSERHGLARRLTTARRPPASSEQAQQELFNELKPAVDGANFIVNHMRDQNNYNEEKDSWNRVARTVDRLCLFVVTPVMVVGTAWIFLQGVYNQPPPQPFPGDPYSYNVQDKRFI
Structure (SMILES),IC50 [1],IC50 [2],IC50 [3],IC50 [4]
NCCCCCCCCCCCCNC(=O)[C@H](Cc1cccc(O)c1)NC(=O)Cc1ccccc1,8.05 µM,105 µM,–,–
NCCCOCCCCOCCCNC(=O)[C@H](Cc1ccc(O)cc1)NC(=O)Cc1ccccc1,12.6 µM,35 µM,–,–
NCCCOCCCCOCCCNC(=O)[C@H](Cc1cccc(O)c1)NC(=O)CC1CCCCC1,4.47 µM,30.7 µM,–,–
NCCCNCCCCNCCCNC(=O)[C@H](Cc1cccc(O)c1)NC(=O)Cc1ccccc1,10.1 µM,98.2 µM,–,–
NCCCCCCCCCCCCNC(=O)[C@H](Cc1ccc(O)cc1)NC(=O)CC1CCCCC1,151 µM,> 1000 µM,–,–
CCCC(=O)N[C@@H](Cc1ccc(O)cc1)C(=O)NCCCCCCCCCCCCN,0.79 µM,15.1 µM,> 100 µM,–
NCCCNCCCCNCCCNC(=O)[C@H](Cc1cccc(O)c1)NC(=O)CC1CCCCC1,5.33 µM,59.8 µM,–,–
CCCC(=O)N[C@@H](Cc1cccc(O)c1)C(=O)NCCCOCCCCOCCCN,42.6 µM,110 µM,–,–
NCCCOCCCCOCCCNC(=O)[C@H](Cc1cccc(O)c1)NC(=O)Cc1ccccc1,25.3 µM,50.9 µM,–,–
NCCCOCCCCOCCCNC(=O)[C@H](Cc1ccc(O)cc1)NC(=O)CC1CCCCC1,5.69 µM,25.9 µM,–,–
NCCCNCCCCNCCCNC(=O)[C@H](Cc1ccc(O)cc1)NC(=O)CC1CCCCC1,13.2 µM,86.9 µM,–,0.18 µM
NCCCCCCCCCCCCNC(=O)[C@H](Cc1ccc(O)cc1)NC(=O)Cc1ccccc1,17.2 µM,388 µM,–,–
CCCC(=O)N[C@@H](Cc1ccc(O)cc1)C(=O)NCCCOCCCCOCCCN,10.9 µM,72.7 µM,> 100 µM,–
CCCC(=O)N[C@@H](Cc1cccc(O)c1)C(=O)NCCCNCCCCNCCCN,117 µM,> 1000 µM,–,–
CCCC(=O)N[C@@H](Cc1ccc(O)cc1)C(=O)NCCCNCCCCNCCCN [PHILANTHOTOXIN 343],11.8 µM,56.7 µM,0.75 µM,–
CCCC(=O)N[C@@H](Cc1cccc(O)c1)C(=O)NCCCCCCCCCCCCN,2.43 µM,104 µM,–,–
NCCCNCCCCNCCCNC(=O)[C@H](Cc1ccc(O)cc1)NC(=O)Cc1ccccc1,22.3 µM,249 µM,–,0.015 µM
